{"data": "Measured values gathered from unrelated publications", "target": "Serine/threonine-protein kinase SIK3 (SIK3, Homo sapiens, UniProt Q9Y2K2)", "note": "Lines come from different studies, so protocols differ."}
{"SMILES": "CO[C@@H]1[C@H](N(C)C(=O)c2ccccc2)C[C@H]2O[C@]1(C)n1c3ccccc3c3c4c(c5c6ccccc6n2c5c31)C(=O)NC4", "observed": "enzyme activity", "action": "inhibitor", "tested at": "1 µM", "measurement": "inhibition", "value": "79%"}
{"SMILES": "C1=C/COCc2cc(ccc2OCCN2CCCC2)Nc2nccc(n2)-c2cccc(c2)COC/1", "observed": "cell-free assay", "tested at": "0.1 µM", "measurement": "remaining signal", "value": "83%"}
{"SMILES": "CN1CCN(C(=O)c2ccc(NC(=O)Nc3ccc(N(C)c4ccnc(Nc5ccc(CS(C)(=O)=O)cc5)n4)cc3)cc2)CC1", "observed": "binding", "method": "competition with immobilised ligand", "tested at": "1 µM", "measurement": "remaining binding", "value": "86%"}
{"SMILES": "Cc1cc(O)c(-c2ccc([C@@H](C)CN(C)C)cc2)c2c1[nH]c(=O)c1sccc12", "observed": "enzyme activity", "action": "inhibitor", "tested at": "0.1 µM", "measurement": "inhibition", "value": "-11.2%"}
{"SMILES": "CCCCC(=O)Nc1ccc(-c2ccc3ncn(CCC)c(=O)c3c2)cn1", "observed": "binding", "method": "competition with immobilised ligand", "tested at": "0.5 µM", "measurement": "remaining binding", "value": "100%"}
{"SMILES": "C#Cc1cc(-c2cc(Nc3nc(N[C@@H](C)c4ccc(F)cn4)ncc3Cl)n[nH]2)ccc1C=O", "observed": "enzyme activity", "action": "inhibitor", "tested at": "0.2 µM", "measurement": "inhibition", "value": "31.1%"}
{"SMILES": "CC(C)S(=O)(=O)c1ccc2nccc(Nc3ccc4sc(C5CCCC5)nc4c3)c2c1", "observed": "enzyme activity", "action": "inhibitor", "tested at": "1 µM", "measurement": "activity vs control", "value": "104%"}
{"SMILES": "C=CC(=O)N1CCC([C@@H]2CCNc3c(C(N)=O)c(-c4ccc(Oc5ccccc5)cc4)nn32)CC1", "observed": "enzyme activity", "action": "inhibitor", "tested at": "1 µM", "measurement": "inhibition", "value": "9%"}
{"SMILES": "Cc1ccc(NC(=O)c2ccnc(C(F)(F)F)c2)cc1-c1cc(OCCO)nc(N2CCOCC2)c1", "observed": "binding", "method": "competition with immobilised ligand", "tested at": "1 µM", "measurement": "remaining binding", "value": "86%"}
